# Measurements published in article PMC4224617 (Chemistry & biology, 2014).
# Molecular target: T1, Plu2411 (Photorhabdus laumondii, UniProt Q7N4D0)
# T1 sequence (Q7N4D0 1-259): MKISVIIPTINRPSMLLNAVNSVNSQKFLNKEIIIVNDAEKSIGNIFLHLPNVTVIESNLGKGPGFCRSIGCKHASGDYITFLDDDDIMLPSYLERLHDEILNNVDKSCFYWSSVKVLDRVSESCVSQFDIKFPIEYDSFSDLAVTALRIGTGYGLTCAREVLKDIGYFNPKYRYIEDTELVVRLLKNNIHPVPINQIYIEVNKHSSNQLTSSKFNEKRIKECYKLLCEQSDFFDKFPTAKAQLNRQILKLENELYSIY
# Test: LC/MS product detection, GT-only reaction
# Type: biochemical
# Conditions: α-UDP-GlcNAc as substrate
row,SMILES,"LC/MS product detection, GT-only reaction"
1,O=c1ccn([C@@H]2O[C@H](COP(=O)(O)OP(=O)(O)O)[C@@H](O)[C@H]2O)c(=O)[nH]1 [UDP],"In the GT-only reaction, we could detect UDP and free Glc-NAc products"

# Molecular target: chicken egg white lysozyme (Gallus gallus, UniProt P00698)
# Sequence (P00698 19-147): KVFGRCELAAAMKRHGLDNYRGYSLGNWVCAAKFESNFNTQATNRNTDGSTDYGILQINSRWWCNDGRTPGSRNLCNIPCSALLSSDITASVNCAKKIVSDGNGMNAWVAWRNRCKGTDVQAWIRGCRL
# Test: EnzChek fluorescent lysozyme assay, Dixon plot
# Type: biochemical
# Conditions: not given
# How it was run: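 Substrate: fluorescein-labelled Micrococcus lysodeikticus cells (DQ lysozyme substrate). Run according to the kit's instructions. Ki values determined for oligosaccharide test compounds.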
row,SMILES,Ki [µM]
1,"CC(=O)N[C@H]1[C@@H]2OC[C@@H](O2)[C@@H](O[C@@H]2O[C@H](CO)[C@@H](O)[C@H](O)[C@H]2NC(C)=O)[C@@H]1O [compound 1, 1]",3590 ± 1290
2,"CC(=O)N[C@H]1[C@H](O[C@H]2[C@H](O)[C@@H](NC(C)=O)[C@@H]3OC[C@H]2O3)O[C@H](CO)[C@@H](O[C@@H]2O[C@H](COP(=O)(O)O)[C@@H](O)[C@H](O)[C@H]2N)[C@@H]1O [compound 5, 5]",750 ± 410

# More lines, now with the values ahead:
row,Ki [µM],SMILES
1,170 ± 130,"CC(=O)N[C@H]1[C@@H]2OC[C@@H](O2)[C@@H](O[C@@H]2O[C@H](CO)[C@@H](O[C@@H]3O[C@H](CO)[C@@H](O)[C@H](O)[C@H]3NC(C)=O)[C@H](O)[C@H]2NC(C)=O)[C@@H]1O [compound 2, 2]"
2,300 ± 270,"CC(=O)N[C@H]1[C@@H]2OC[C@@H](O2)[C@@H](O[C@@H]2O[C@H](CO)[C@@H](O[C@@H]3O[C@H](CO)[C@@H](O[C@@H]4O[C@H](CO)[C@@H](O)[C@H](O)[C@H]4NC(C)=O)[C@H](O)[C@H]3NC(C)=O)[C@H](O)[C@H]2NC(C)=O)[C@@H]1O [compound 3, 3]"
3,400 ± 230,"CC(=O)N[C@H]1[C@H](O[C@H]2[C@H](O)[C@@H](NC(C)=O)[C@@H]3OC[C@H]2O3)O[C@H](CO)[C@@H](O[C@@H]2O[C@H](CO)[C@@H](O)[C@H](O)[C@H]2N)[C@@H]1O [compound 4, 4]"
